Experimental data from the RNAGym collection of RNA variant scans (doi:10.1126/science.aae0568).
Fewer inactive variants are shown than the library holds.

B1: tRNA (parent)
chain: GUUCCGUUGGCGUAAUGGUAACGCGUCUCCCUCCUAAGGAGAAGACUGCGGGUUCGAGUCCCGUACGGAACG

Variants of: B1
Experiment: yeast fitness relative to wild type (ratio to wild type); higher = fitter; tRNA-Arg(CCU), competitive growth, 37 C, YPD
Outline: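 Amplicons of the tRNA-Arg(CCU) gene were sequenced, 100-nucleotide paired-end, from the start population and from each end population of a pooled yeast competition. The competition, in six parallel replicates, lasted 24 hours in YPD at 37°C. Fitness relative to wild type was calculated from changes in genotype frequencies. Genotypes had to have ≥ 100 starting reads, and estimates < 0.5 were set to 0.5.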

Yeast fitness, 0.527:
GUUCCGUUGGCGUUAUGGUAUUGCGUCUCCCUCCUAAGGAGAAGACUGCGGGUUCGAGUCCCGUACGGAACG

Yeast fitness, 0.603:
GUUCCGUUGGCGUUAUGGUAACGCGUCUCCCUCCUAAGGCGAAGACUGCGGGUUCGAGUCCAGUAUGGAACG

Yeast fitness, 0.529:
GUUCCGUUGGCGUUAUGGUAACGGGUCUCCCUCCUAAGGAAAAAACUGCGGGAUCGGGUCCCGUAUGGAACG

Yeast fitness, 0.511:
GUUCCGUUGGCGUUAUGGUAACGCGUCUCCCUCCUAAGGAGAUGACUGCGGGUUGGAGUCCCGUACGGAACG

Yeast fitness, 0.544:
GUUCCGUUGGCGUUAUGGUUACGCGUCUCCCUCCUAAGGAGAAGACUGCGGGUUCGAGUCCCGUACAGAACG

Yeast fitness, 0.601:
GUUCCGUUGGCGUUAUGGUAACGCGUCUCCCUCCUAAGGAGAAGACUGCGGGUUCGCGUGACGUACGGAACG

Yeast fitness, 0.537:
GUUCCGUUGGCGUUUUGGUAACGCGUCUCCCUCGUAAGGAGCAGACUGCGGGUUCGAGUCCCGUACGGAACG

Yeast fitness, 0.661:
GUUCCGUUGGCGUUAUGGUAACGCGUCUCCCUCCUAAGGAGAAGCUUGGGGGUUCGAGUCCCAUACGGAUCG

Yeast fitness, 0.681:
GUUCCGUUGGCGUUCUGGUAACGCGUCUCCCUCCUAAGGAGAAGACUGCGGGUUCGAGUCCCGUACGGAACG

Yeast fitness, 0.788:
GUUCCGUUGGCGUUAUGGUAACGCGUCUCCCUCCUAAGGAGAAGACUGCGGGUUCGAGUCCCGUGGGGAACG

Yeast fitness, 0.721:
GUUCCGUUGGCGUUAUGGUAACGCGUCUCCCUCCUAAGGAGAUGACUGCGGGUUCGAGUCCCGUACGGAACG

Yeast fitness, 0.67:
GUUCCGUUGGCGUUAUGGUAACGCGUCUCCCUCCUAAGGAGAAGGCUGCGGGUUCGAGUCCCGUACGGAACG

Yeast fitness, 0.584:
GUUCCGUUGGCGUUAUGGUAGCGCGUCUCCCUCCUAAGGAGAAGACUGCGGGUUCGAGUCCCGUACGGAACG

Yeast fitness, 0.554:
GUUCCGUUGGCGUUGUGGUACCGCGUCUCCCUCCUAAGGAGAAGACUGCGGGUUCAAGUCCUGUUCGGAACG

Yeast fitness, 0.558:
GUUCCGUUGGCGUUAUGGUAACGCGUCUCCCUCCUAAGGAGAGGACUGCGGGUUCGAGGCCGAUACGGAACG

Yeast fitness, 0.734:
GUUCCGUUGGCGUUAUGGUAACGCGUCUCCCUCCUAAGGAGAAGACUGCGGGUUCGAGUCCCGUACGGAGCG

Yeast fitness, 0.592:
GUUCCGUUGGCGUUAUGGUAACGCGUCUCCCUCCUAAGGAGAAGCCUGCGGGUUCGAGUCCCGUACGGUACG

Yeast fitness, 0.702:
GUUCCGUUGGCGUUAUGGUAACGCGUCUCCCUCCUAAGGAGAAGACUGCGGGUUCGAGUCCCGUACGGUACG

Yeast fitness, ≤ 0.5:
GUUCCGUUGGCGUUCUGGUAACGCGUCUCCCUCCUAAGGGGAAGACUGCGGGUUCCAGUCCCGUACCGAACG
GUUCCGUUGGCGUUCUGGUAACGCGUCUCCCUACUAAGCAGAAGACUGCGGGUUCGAGUCCCGUACGGAACG
GUUCCGUUGGCGUUGUGGUAACGUGUCUCCUUCCUAAGGAGAAGACUGCGGGUUCGAGUCUCGUACGGAACG
GUUCCGUUGGCGUUGUGGUAACGCGUCUCCAUCGUAAGGAGAAGACUGCGGGUUCGAGUCUCGUACGGAACG
GUUCCGUUGGCGUUGUGGUAACGCGUCUCCCUUCUAAGGAGCAGACUGCGGGUUCGAGUCCCGUACGGAACG
GUUCCGUUGGCGUUGUGAUAACGCGUCUCCCUCCUAAGGAGAAGACUGCGGGUUCGAGUCCCGUACGGAACG
GUUCCGUUGGCGUUAUGGUCAGGCGUCUCCGUCCUAAGGAGAAGACAGCGGGUUCGAGUCCCGUACGGAACG
GUUCCGUUGGCGUUAUGGUCACGCGUUUCCCUCCCAAGGAGAAGACUACGGGUUCGAGUCCAGUACGGAACG
GUUCCGUUGGCGUUAUGGUCACGCGUCUCCGUCCUAAGGAGAAGACUGCGGGUUCGAGUCCCGUACGGUACG
GUUCCGUUGGCGUUAUGGUCACACGUCUCCCUCCUAAGGAGAAGAAUGCGGGUUCGAGUCCCGCACGGAACG
GUUCCGUUGGCGUUAUGGUCACGCGUCUCCCUCCUAAGGAGAAGACUGCGGGUUCGAGACCCGUAAGGAACG
GUUCCGUUGGCGUUAUGGUCACGCGUCUCCCUCCUAAGGAGAAGACUGCGGGUUCGAGCCCCGUACGGAACG
GUUCCGUUGGCGUUAUGGUGACGAGUCUCCUUCCUAUGGAGAAGACUACGGGUUCGAGUCCCGUACGGCACG
GUUCCGUUGGCGUUAUGGUGACGCGUCUCGCUCCUAAGGAGCAGACUGCGGGUUCGAGUCCCGUACGGAACG
GUUCCGUUGGCGUUAUGGUUACGCGUCUCCCUCCUAAGGAGAAGACUGUGGGUUCGAGUCCCGUACGGAACG
GUUCCGUUGGCGUUAUGGUACCGCGUCUCCCUCCUCAGGAGAAGACUGAGGGUUCGAGUCCCGUACGCAACG
GUUCCGUUGGCGUUAUGGUACCGCGUCUCCCUCCUAAGGAAAAGACUGCGGGUUCGAGUCCCGUACCGAACG
GUUCCGUUGGCGUUAUGGUACCGCGUCUCCCUCCUAAGGAGAAGACUGCGGGUGCGAGUCCCGUACGGAACG
GUUCCGUUGGCGUUAUGGUAGCGCGUCUCCCUCCUAAGGAGAUGACUGCGGGUUCGACUCCCGUACGGAACG
GUUCCGUUGGCGUUAUGGUAGCGCGUCUCCCUCCUAAGGAGAAGCCUGCGGGUUCGAGCCCCGUACGGAACG
GUUCCGUUGGCGUUAUGGUAGCGCAUCUCCCUCGUAAGGAGAAGACUGCGGGUUCGUGUCCCGUACGGUACG
GUUCCGUUGGCGUUAUGGUAGCGCGUCUCCCUCCUAAGCAGAAGGCUGCGGGUUCGAGUCCCCUACGGAACG
GUUCCGUUGGCGUUAUGGUAUCGCGUCUGCCUCCUAAGGAGAAGAUUGCGGGUUCGAGUCCCGUACGGAACG
GUUCCGUUGGCGUUAUGGUAACGCGUCUCCCUCCUGAGGAGAAGACUGCGGGAUCGAGUCCCGUACGGAACG
GUUCCGUUGGCGUUAUGGUAACGCGUCUCCCUCCUUAGGAGAAGGCUGCGGGUUCGAGUCCCGUACGGAACG
GUUCCGUUGGCGUUAUGGUAACGCGUCUCCCUCCUUAGGAGAAGACUGCGGGUUCGAGUCCGGUACGGAACG
GUUCCGUUGGCGUUAUGGUAACGCGUCUCCCUCCUAUGGAGAAGACUGCGGGUUCGAGUCCCGUACGGAACG
GUUCCGUUGGCGUUAUGGUAACGCGUCUCCCUCCUAUGGCGGAGACUGCGGGUUCGAGUCCCGUACGGAACG
GUUCCGUUGGCGUUAUGGUAACGCGUCUCCCUCCUAUGGAGAAGUCUGCGGGUUCGAGUCCCGUACGGAACG
GUUCCGUUGGCGUUAUGGUAACGCGUCUCCCUCCUAUGGAGAAGACUGCGGGUUCGAGUCCCGUGCGGAACG
GUUCCGUUGGCGUUAUGGUAACGCGUCUCCCUCCUAUGGAGAAGACUGCGGGUUCGAGUCACGUUCGGAACG
GUUCCGUUGGCGUUAUGGUAACGCGUCUCCCUCCUAAGGCGAAGACUGCGGGUUCGCGUCUCGUACGGAACG
GUUCCGUUGGCGUUAUGGUAACGCGUCUCCCUCCUAAGGAGCAGACUGCGGAUUCCAGUCCCGUACGGAACG
GUUCCGUUGGCGUUAUGGUAACGCGUCUCCCUCCUAAGGAGGGGACUGCGGGUUCGAGUCCCGUAGGGAACG
GUUCCGUUGGCGUUAUGGUAACGCGUCUCCCUCCUAAGGAGAGGACUGCGGGUUCGAGUCCCCUACGGAACG
GUUCCGUUGGCGUUAUGGUAACGCGUCUCCCUCCUAAGGAGAUGGCUGCGGGCUCGAGUCCCGUACGGAACG
GUUCCGUUGGCGUUAUGGUAACGCGUCUCCCUCCUAAGGAGAUGACUGCGGGUUCGAGACCCGUACGGAACG
GUUCCGUUGGCGUUAUGGUAACGCGUCUCCCUCCUAAGGAGAAGGCUGCGGGCUCGAGUCCCGUACGGAACG
GUUCCGUUGGCGUUAUGGUAACGCGUCUCCCUCCUAAGGAGAAGUCUGCGGGUUCGACUCCCGUACGGAACG
GUUCCGUUGGCGUUAUGGUAACGCGUCUCCCUCCUAAGGAGAAGUCUGCGGGUUCGAGUCCCGUACGCAACG
GUUCCGUUGGCGUUAUGGUAACGCGUCUCCCUCCUAAGGAGAAGACUGCGGGUUCGUGUACCGUACGGAACG
GUUCCGUUGGCGUUAUGGUAACGCGUCUCCCUCCUAAGGAGAAGACUGCGGGUUCGAGUCCCGUACGGUCCG
GUUCCGUUGGCGUUAUGGUAAAGCGUCUCCCUCCUAAGGAGAGGACUGCGGGUUCGAGUCCCGUACGGAACG
GUUCCGUUGGCGUUAUGGUAAAGCGUCACUCUCCUAAGGAGAAGACUGCGGGACCGAGUCCCGUACGGAACG
GUUCCGUUGGCGUUAUGGUAAGGCGUCUCCCUCCUAAGGAGCAGACUGCGGGUUCGAGUCCCGUAUGGAACG
GUUCCGUUGGCGUUAUGGUAAGGCGUCUCCCUCCUAAGGAGUAGACUGCGGGUUCGAGUCCCGUACGGAACG
GUUCCGUUGGCGUUAUGGUAAUGCGUCUCCCUCCUAAGGAGAAGUCUGCGGGUUCGAGUCCCGUACGGAACG
GUUCCGUUGGCGUUAUGGUAAUGCGUCUCUCUCCUAAGGAGAAGAUUGCGGCUUCGAGUCCCGUACGGAACG
GUUCCGUUGGCGUUAUGGUAACGGGUCUCCCUCCUGAGGAGAAGACUGCGGGUUCGAGUCCCGUAUGGAACG
GUUCCGUUGGCGUUAUGGUAACGGGUCUCCCUCCUAAGGAAAAAACUGCGGGAUCGAGUCCCAUAUGGAACG
GUUCCGUUGGCGUUAUGGUAACGGGGCUCCCUCCUAAGGAGAAGACUGCGGGUUCGAGUCCCGUACGGAACG
GUUCCGUUGGCGUUAUGGUAACGUGUCUCCCUCCUAAGGAGAAGACUGCGGGUUCGAGUCCCGCACGGAACG

Yeast fitness, 0.576:
GUUCCGUUGGCGUUAUGGUAAGGCGUCUCCCUCCUAAGGAGAAGACUGCGGGUUCGAGUCCCGUACGGAUCG

Yeast fitness, 0.657:
GUUCCGUUGGCGUUAUGGUAACGGGUCUCCCUCCUAAGGAGAAGACUGCGGGUUCGAGUCCCGUACGGAACG

Yeast fitness, 0.521:
GUUCCGUUGGCGUUAUGGUAGCGCGUCUCCCUCCUAAGCAGAAGGCUGCGGGCUCGAGUCCCGUACGGAACG

Yeast fitness, 0.639:
GUUCCGUUGGCGUUAUGGUAACGCGUCUCCCUCCUAAGGAGCAGACUGCGGGUUCGAGUCCCGUACGGAACG

Yeast fitness, 0.725:
GUUCCGUUGGCGUUGUGGUAACGCGUCUCCCUCCUAAGGAGAAGACUGCGGGUUCGAGUCCCGUACGGAACG
